Experimental findings from ChEMBL document CHEMBL1123624, “Prodrugs of L-cysteine as protective agents against acetaminophen-induced hepatotoxicity. 2-(Polyhydroxyalkyl)- and 2-(polyacetoxyalkyl)thiazolidine-4(R)-carboxylic acids” (1987) are described below.

The structures appear in SMILES notation.

The species entered for assay [1] is Mus musculus. Description: Number of mice with necrosis was measured for compound along with acetaminophen and number of animals showing necrosis rating of 1+ was reported. The assay is classed as functional.
The species entered for assay [2] is Mus musculus. Description: Number of mice with necrosis was measured for compound along with acetaminophen and number of animals showing necrosis rating of 0 was reported. Format: functional.
For assay [3], the species on record is Mus musculus. The assay is described as follows: Percentage survival of mice after 48 hr. The assay is classed as functional. Further details: concentration or dose not given beside the values. In outline: (§1)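 Male Swiss-Webster mice (19–31 g) were fasted overnight with water available. They received acetaminophen 750 mg/kg (4.97 mmol/kg) ip and then, 30 min later, prodrug 2.45 mmol/kg ip. The prodrug was given in sterile water, sterile 0.1 N NaHCO3, or as a slurry in 2% CMC. Food was then restored, and animals were checked at 12, 24 and 48 h. Survivors were counted at 48 h.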

The species named for assay [4] is Mus musculus. Description: Protection of mice against acetaminophen-induced Hepatotoxicity. The assay is classed as functional. In outline: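 Fasted male Swiss-Webster mice (19–31 g) were given acetaminophen 750 mg/kg ip, then prodrug 2.45 mmol/kg ip 30 min later. Outcomes were 48-h survival plus histology. Central-lobe liver sections came from animals found dead at 12/24/48 h or killed at 48 h. Sections were formalin-fixed and H&E-stained. Necrosis was rated blind using Mitchell's scale.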

Assay [5] is filed under the species Mus musculus. Description: Number of mice with necrosis was measured for compound along with acetaminophen and number of animals showing necrosis rating of 2+ was reported. Format: functional.
The species named for assay [6] is Mus musculus. The assay is described as follows: Number of mice with necrosis was measured for compound along with acetaminophen and number of animals showing necrosis rating of 3+ was reported. Format: functional.
For assay [7], the species on record is Mus musculus. The assay is described as follows: Number of mice with necrosis was measured for compound along with acetaminophen and number of animals showing necrosis rating of 4+ was reported. Format: functional.
The species entered for assay [8] is Rattus norvegicus. The assay is described as follows: In vitro increased GSH content of rat hepatocytes when incubated with compound after 4 hr at 2.5 mM concentration. The assay is classed as functional, Hepatocyte. In outline:
(§2)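 Primary rat hepatocyte cultures exposed to prodrug for 4 h; medium aspirated, cells rinsed with cold PBS, deproteinized with 5% sulfosalicylic acid. Total GSH (GSH + GSSG) measured by modified DTNB–glutathione reductase recycling, from cycling rate (ΔOD 412 nm/min); expressed as nmol/10^6 cells ± SE and relative to untreated controls.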

Assay [9] is filed under the species Rattus norvegicus. The assay is described as follows: Inhibitory effect on GSH elevation elicited by compound in rat hepatocytes in the presence of buthionine sulfoximine (BSO) (0.2 mM). The assay is classed as functional, Hepatocyte. In outline: (§3)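 Primary rat hepatocytes pre-exposed to buthionine sulfoximine (0.20 mM) before 4 h incubation with prodrug (1.0 mM). Total GSH (GSH + GSSG) after PBS rinse and 5% sulfosalicylic acid deproteinization, by modified DTNB–glutathione reductase recycling (ΔOD 412 nm/min). Reported as nmol/10^6 cells ± SE and relative to untreated controls.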

Assay [10] is filed under the species Rattus norvegicus. The assay is described as follows: In vitro increased GSH content of rat hepatocytes when incubated with compound after 4 hr at 1.0 mM concentration. The assay is classed as functional, Hepatocyte. Summed up:
as §2

The species named for assay [11] is Mus musculus. Description: Number of mice with necrosis was measured for compound along with acetaminophen showing necrosis rating of 4+ was reported. The assay is classed as functional.
The species entered for assay [12] is Mus musculus. Description: Number of mice with necrosis was measured for compound along with acetaminophen showing necrosis rating of 0 was reported. The assay is classed as functional.
The species entered for assay [13] is Mus musculus. Description: Number of mice with necrosis was measured for compound along with acetaminophen showing necrosis rating of 3+ was reported. The assay is classed as functional.
The species entered for assay [14] is Mus musculus. The assay is described as follows: Number of mice with necrosis was measured for compound along with acetaminophen showing necrosis rating of 1+ was reported. The assay is classed as functional.
The species entered for assay [15] is Mus musculus. Description: No of mice protected out of 10 against acetaminophen-induced Hepatotoxicity after 48 h. The assay is classed as functional. Summed up: as §1
The species named for assay [16] is Rattus norvegicus. The assay is described as follows: GSH level related to controls. Format: functional. In outline:
as §2

The species named for assay [17] is Rattus norvegicus. The assay is described as follows: GSH level related to controls in the presence of buthionine sulfoximine (BSO) (0.2 mM). Format: functional. In outline:
as §3

Assay [18] is filed under the species Mus musculus. Description: Number of mice with necrosis was measured for compound along with acetaminophen showing necrosis rating of 2+ was reported. Format: functional.
For assay [19], the species on record is Mus musculus. The assay is described as follows: No of mice protected out of 12 against acetaminophen-induced Hepatotoxicity after 48 h. The assay is classed as functional. Summed up:
as §1

In the case of `CC(=O)N[C@@H](CS)C(=O)O` [ACETYLCYSTEINE], the No. of animals in the assay listed under Mus musculus [1] was 3; in the assay listed under Mus musculus [2] it was 13; in the assay filed under Mus musculus [5] it was 0; in the assay listed under Mus musculus [6], 1; in the assay filed under Mus musculus [7] it was 1. Also, the Survival came out at 94% in the assay filed under Mus musculus [3] and 17% in the assay listed under Mus musculus [4]. Besides, the “[GSH]” value in the assay listed under Rattus norvegicus [8] is recorded as 45.8 nM (10e6*cells)-1.
On to `O=C(O)[C@@H]1CSC(C(O)C(O)C(O)CO)N1` (stereo in doubt; 1c), for which the “[GSH]” value in the assay listed under Rattus norvegicus [9] is on record as 22.4 nmol/10^6 cells; in the assay filed under Rattus norvegicus [10], 45.9 nmol/10^6 cells. This compound also registered a Survival in the assay listed under Mus musculus [3] of 30%. The No. of animals stood at 9 in the assay filed under Mus musculus [11]; 0 in the assay listed under Mus musculus [12]; 1 in the assay filed under Mus musculus [13]; 0 in the assay listed under Mus musculus [14]; 0 in the assay filed under Mus musculus [18]. The No. of survivors in the assay listed under Mus musculus [15] was determined as 3. The results for the GSH level in the assay filed under Rattus norvegicus [16] and in the assay listed under Rattus norvegicus [17] were 1.3 and 0.6, respectively.
As for `O=C(O)[C@@H]1CSC(C(O)C(O)C(O)CO)N1` (stereo in doubt; 1e), the “[GSH]” value in the assay listed under Rattus norvegicus [9] came to 22.6 nmol/10^6 cells; in the assay listed under Rattus norvegicus [10] it was 58.3 nmol/10^6 cells. The Survival in the assay filed under Mus musculus [3] came out at 60%. The No. of animals in the assay listed under Mus musculus [11] is reported as 5; in the assay filed under Mus musculus [12], 3. In the assay listed under Mus musculus [15], this compound displayed a No. of survivors of 6. Also, the figures for the GSH level in the assay filed under Rattus norvegicus [16] and in the assay filed under Rattus norvegicus [17] were 1.6 and 0.8, respectively.
Regarding `O=C(O)[C@@H]1CSC(C(O)C(O)C(O)CO)N1` (stereo in doubt; 1d), the results for the “[GSH]” value in the assay listed under Rattus norvegicus [9] and in the assay filed under Rattus norvegicus [10] were 16.2 nmol/10^6 cells and 61.2 nmol/10^6 cells, respectively. Also, the Survival in the assay listed under Mus musculus [3] stood at 100%. The No. of animals was 0 in the assay filed under Mus musculus [11]; 4 in the assay filed under Mus musculus [12]; 0 in the assay filed under Mus musculus [13]; 2 in the assay listed under Mus musculus [14]; 6 in the assay filed under Mus musculus [18]. Besides, the figures for the GSH level in the assay filed under Rattus norvegicus [16] and in the assay listed under Rattus norvegicus [17] were 1.7 and 0.5, respectively. In the assay filed under Mus musculus [19], this compound yielded a No. of survivors of 12.
As for `CC(=O)Nc1ccc(O)cc1` [ACETAMINOPHEN], the Survival in the assay listed under Mus musculus [3] was found to be 17%. The No. of animals stood at 11 in the assay filed under Mus musculus [11]; 0 in the assay filed under Mus musculus [12]; 0 in the assay listed under Mus musculus [13]; 0 in the assay listed under Mus musculus [14]; 1 in the assay filed under Mus musculus [18]. This compound also showed a No. of survivors in the assay filed under Mus musculus [19] of 2.
In the case of `O=C(O)[C@@H]1CSC(C(O)CO)N1` (some centres undefined), the “[GSH]” value in the assay listed under Rattus norvegicus [9] was determined as 18.3 nmol/10^6 cells; in the assay listed under Rattus norvegicus [10], 46.1 nmol/10^6 cells. The same compound had a Survival in the assay listed under Mus musculus [3] of 30%. Further, the No. of animals in the assay listed under Mus musculus [11] is listed as 7; in the assay listed under Mus musculus [12], 0; in the assay listed under Mus musculus [13] it was 2; in the assay filed under Mus musculus [14] it was 0; in the assay listed under Mus musculus [18] it was 1. In addition, in the assay filed under Mus musculus [15], the No. of survivors is reported as 3. For the same compound, the GSH level in the assay filed under Rattus norvegicus [16] is reported as 1.3; in the assay filed under Rattus norvegicus [17], 0.5.
As for `O=C(O)[C@@H]1CSC(C(O)C(O)C(O)CO)N1` (stereo in doubt; 1b), the “[GSH]” value in the assay filed under Rattus norvegicus [9] is on record as 19.5 nmol/10^6 cells; in the assay filed under Rattus norvegicus [10], 42.9 nmol/10^6 cells. This compound had a Survival in the assay filed under Mus musculus [3] of 40%. Also, the No. of animals in the assay listed under Mus musculus [11] stood at 7; in the assay filed under Mus musculus [14], 1; in the assay filed under Mus musculus [18], 2. This compound came in with a No. of survivors in the assay listed under Mus musculus [15] of 4. For the same compound, the GSH level in the assay filed under Rattus norvegicus [16] was 1.2.
As for `O=C(O)[C@@H]1CSC(C(O)C(O)C(O)C(O)CO)N1` (stereo in doubt; 1f), the “[GSH]” value is reported as 23.2 nmol/10^6 cells in the assay listed under Rattus norvegicus [9] and 58 nmol/10^6 cells in the assay filed under Rattus norvegicus [10]. The compound also came in with a Survival in the assay filed under Mus musculus [3] of 60%. In addition, the No. of animals was found to be 4 in the assay listed under Mus musculus [11]; 1 in the assay listed under Mus musculus [12]; 0 in the assay listed under Mus musculus [13]; 3 in the assay filed under Mus musculus [14]; 2 in the assay listed under Mus musculus [18]. Also, the No. of survivors in the assay filed under Mus musculus [15] was found to be 6. Further, the GSH level in the assay listed under Rattus norvegicus [16] is listed as 1.6; in the assay listed under Rattus norvegicus [17], 0.7.
Turning to `O=C(O)[C@@H]1CSC(C(O)C(O)C(O)C(O)CO)N1` (stereo in doubt; 1g), the “[GSH]” value in the assay filed under Rattus norvegicus [9] came out at 25.4 nmol/10^6 cells; in the assay filed under Rattus norvegicus [10] it was 75.2 nmol/10^6 cells. Also, in the assay listed under Mus musculus [3], the Survival worked out at 30%. Besides, the No. of animals was 7 in the assay listed under Mus musculus [11]; 0 in the assay filed under Mus musculus [12]; 1 in the assay listed under Mus musculus [13]; 2 in the assay filed under Mus musculus [14]; 0 in the assay listed under Mus musculus [18]. This compound returned a No. of survivors in the assay filed under Mus musculus [15] of 3. The compound further had a GSH level in the assay filed under Rattus norvegicus [16] of 2.1.
For the compound `O=C(O)[C@@H]1CSC(C(O)C(O)C(O)C(O)CO)N1` (stereo in doubt; 1h), the “[GSH]” value in the assay filed under Rattus norvegicus [9] turned out to be 18.9 nmol/10^6 cells; in the assay filed under Rattus norvegicus [10], 57.8 nmol/10^6 cells. In the assay filed under Mus musculus [3], the Survival turned out to be 40%. Further, the No. of animals in the assay listed under Mus musculus [11] worked out at 6; in the assay filed under Mus musculus [12], 3; in the assay filed under Mus musculus [14] it was 0; in the assay filed under Mus musculus [18], 1. This compound also came in with a No. of survivors in the assay filed under Mus musculus [15] of 4. Also, the GSH level in the assay filed under Rattus norvegicus [17] was found to be 0.5.
